Source: ChEMBL document CHEMBL3792280, “Design and synthesis of novel quinoxaline derivatives as potential candidates for treatment of multidrug-resistant and latent tuberculosis” (Bioorg Med Chem Lett, 2016)
Converted amounts (≈) assume the structure as drawn.

What was measured:
[1] = test system: Mycobacterium tuberculosis; test: Antimicrobial activity against Mycobacterium tuberculosis H37Rv ATCC 27294 incubated for 7 days by BacTiter-Glo cell viability assay; type: functional, organism-based; settings: for MIC: H37Rv ATCC 27294, 168 h; for IC50 / IC90: H37Rv ATCC 27294, BacTiter-Glo, 168 h
[2] = test system: Mycobacterium tuberculosis; test: Antimicrobial activity against non-replicating Mycobacterium tuberculosis H37Rv SRI 1345 assessed as inhibition of visual growth incubated for 7 days under anaerobic condition by low oxygen recovery assay; type: functional; settings: H37Rv SRI 1345, 168 h
[3] = test system: Mycobacterium tuberculosis; test: Antimicrobial activity against Mycobacterium tuberculosis H37Rv ATCC 27294 infected in mouse J774 cells assessed as log reduction in bacterial burden at 10 times MIC measured 7 days postinfection relative to control; type: functional
Outline: (§1)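 Macrophages infected with H37Rv and treated at three concentrations 10-fold apart, chosen from the primary-screen H37Rv data. The middle concentration brackets the reported MIC, with the others ten-fold below and ten-fold above it. Read-out is log-reduction of intracellular bacterial burden.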

[4] = test system: Mycobacterium tuberculosis; test: Antimicrobial activity against Mycobacterium tuberculosis H37Rv ATCC 27294 infected in mouse J774 cells assessed as log reduction in bacterial burden at 10 times lower MIC measured 7 days postinfection relative to control; type: functional; outline: as §1
[5] = test system: Mycobacterium tuberculosis; test: Antimicrobial activity against Mycobacterium tuberculosis H37Rv SRI 1345 assessed as growth inhibition at MIC after 7 days; type: functional
Outline: (§2)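 MIC in µg/mL, retested on susceptible H37Rv (SRI 1345) in the same panel as single-drug-resistant strains: isoniazid-, rifampin- and ofloxacin-resistant. Percent inhibition recorded at the MIC concentration. Ratio taken as MIC H37Rv / MIC resistant strain.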

J774 [6] = test: Cytotoxicity against mouse J774 cells assessed as cell viability at 10 times MIC by MTT assay relative to control; type: cell-based
J774 [7] = test: Cytotoxicity against mouse J774 cells assessed as cell viability at MIC by MTT assay relative to control; type: cell-based
[8] = test system: Mycobacterium tuberculosis; test: Antimicrobial activity against Mycobacterium tuberculosis H37Rv ATCC 27294 infected in mouse J774 cells assessed as growth inhibition at 10 times lower MIC measured 7 days postinfection; type: functional; outline: as §1
[9] = test system: Mycobacterium tuberculosis; test: Antimicrobial activity against Mycobacterium tuberculosis H37Rv SRI 1345 after 7 days; type: functional; settings: H37Rv SRI 1345, 168 h; outline: as §2
J774 [10] = test: Cytotoxicity against mouse J774 cells assessed as cell viability at 10 times lower MIC by MTT assay relative to control; type: cell-based
[11] = test system: Mycobacterium tuberculosis; test: Antimicrobial activity against Mycobacterium tuberculosis H37Rv ATCC 27294 infected in mouse J774 cells assessed as log reduction in bacterial burden at 10 times lower MIC measured 7 days postinfection relative to rifampicin; type: functional; outline: as §1
[12] = test system: Mycobacterium tuberculosis; test: Antimicrobial activity against Mycobacterium tuberculosis H37Rv ATCC 27294 infected in mouse J774 cells assessed as log reduction in bacterial burden at MIC measured 7 days postinfection relative to control; type: functional; outline: as §1
[13] = test system: Mycobacterium tuberculosis; test: Ratio of MIC for Mycobacterium tuberculosis H37Rv SRI 1345 to MIC for non-replicating Mycobacterium tuberculosis H37Rv SRI 1345; type: functional
Outline: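 Non-replicating bacilli tested by Low Oxygen Recovery Assay (LORA); ratio computed as MIC H37Rv / LORA MIC.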

[14] = test system: Mycobacterium tuberculosis; test: Antimicrobial activity against Mycobacterium tuberculosis H37Rv SRI 1345 assessed as inhibition of visual growth after 18 to 24 hrs; type: functional; settings: read-out: MBC99.9
[15] = test system: Mycobacterium tuberculosis; test: Ratio of MBC for Mycobacterium tuberculosis H37Rv SRI 1345 to MIC for Mycobacterium tuberculosis H37Rv SRI 1345; type: functional
Outline: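 MBC read from colony-forming unit counts; ratio computed as MBC / MIC against H37Rv.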

SMILES | MIC [1] [µM] | IC50 [1] [µM] | IC90 [1] [µM] | further results
O=C(c1ccc(F)cc1)c1c(C(F)(F)F)[n+]([O-])c2cc(F)c(F)cc2[n+]1[O-] | 12.5 (≈ 4.85 µg/mL) | 5.2 | 8 | –
O=C(c1ccc(F)cc1)c1c(C(F)(F)F)[n+]([O-])c2ccc(Cl)cc2[n+]1[O-] | 6.2 (≈ 2.4 µg/mL) | 3.7 | 4.5 | –
O=C(c1ccc(F)cc1)c1c(C(F)(F)F)[n+]([O-])c2ccc(F)cc2[n+]1[O-] | 6.2 (≈ 2.3 µg/mL) | 3.1 | 4 | –
O=C(c1ccco1)c1c(C(F)(F)F)nc2cc(Cl)c(N3CCOCC3)cc2[n+]1[O-] | – | > 100 | > 100 | –
O=C(c1ccc(F)cc1)c1c(C(F)(F)F)[n+]([O-])c2cc(Cl)c(Cl)cc2[n+]1[O-] | 6.2 (≈ 2.61 µg/mL) | 3.6 | 4.5 | –
CC(=O)c1c(C(F)(F)F)[n+]([O-])c2cc(F)c(N3CCC(N4CCOCC4)CC3)cc2[n+]1[O-] | 12.5 (≈ 5.73 µg/mL) | 4 | 7.2 | –
CC(=O)c1c(C(F)(F)F)[n+]([O-])c2cc(N3CCCCC3)c(N3CCCCC3)cc2[n+]1[O-] | 6.2 (≈ 2.72 µg/mL) | 2.2 | 4.6 | –
CCOC(=O)c1c(C(F)(F)F)nc2cc(Cl)c(N3CCOCC3)cc2[n+]1[O-] | – | > 100 | > 100 | –
CC(=O)c1c(C(F)(F)F)[n+]([O-])c2cc(F)c(N3CCCCC3)cc2[n+]1[O-] | 1.6 (≈ 0.597 µg/mL) | 1 | 1.5 | MIC [2]: > 8 µg/mL; log reduction in bacterial burden [3]: 2.66; log reduction in bacterial burden [4]: 1.74; growth inhibition (GI) [5]: 78%; Activity (J774 [6]): 65%; Activity (J774 [7]): 53%; growth inhibition (GI) [8]: >90%; MIC [9]: 1 µg/mL (≈ 2.68 µM); Activity (J774 [10]): 83%; Log reduction in bacterial burden relative to rifampicin [11]: 3; log reduction in bacterial burden [12]: 1.5
CC(=O)c1c(C(F)(F)F)[n+]([O-])c2cc(F)c(N3CCC(O)CC3)cc2[n+]1[O-] | 12.5 (≈ 4.87 µg/mL) | 5.4 | 10.7 | –
COC(=O)c1c(C(F)(F)F)[n+]([O-])c2ccc(N3CCN(c4ccc(F)cc4)CC3)cc2[n+]1[O-] | 1.6 (≈ 0.746 µg/mL) | 0.5 | 0.8 | Ratio [13]: 4; MIC [2]: 0.375 µg/mL (≈ 0.804 µM); log reduction in bacterial burden [3]: 3.86; log reduction in bacterial burden [4]: 1.43; growth inhibition (GI) [5]: 78%; Activity (J774 [6]): 47%; Activity (J774 [7]): 64%; MBC [14]: 4 µg/mL (≈ 8.58 µM); growth inhibition (GI) [8]: >90%; MIC [9]: 1.5 µg/mL (≈ 3.22 µM); Ratio [15]: 2.6; Activity (J774 [10]): 60%; Log reduction in bacterial burden relative to rifampicin [11]: 3; log reduction in bacterial burden [12]: 1.41
Cc1c(C(=O)/C=C/c2ccccc2)[n+]([O-])c2cc(Cl)ccc2[n+]1[O-] | 3.1 (≈ 1.06 µg/mL) | 1.5 | 1.7 | log reduction in bacterial burden [3]: 1.76; log reduction in bacterial burden [4]: 2.11; growth inhibition (GI) [5]: 80%; Activity (J774 [6]): 26%; Activity (J774 [7]): 81%; growth inhibition (GI) [8]: >99%; Activity (J774 [10]): 70%; Log reduction in bacterial burden relative to rifampicin [11]: 3; log reduction in bacterial burden [12]: 1.68
Cc1c(C(=O)/C=C/c2ccc([N+](=O)[O-])s2)[n+]([O-])c2cc(Cl)c(Cl)cc2[n+]1[O-] | – | > 100 | > 100 | –
Cc1c(C(=O)/C=C/c2ccc([N+](=O)[O-])s2)[n+]([O-])c2ccccc2[n+]1[O-] | – | > 100 | > 100 | –
Cc1ccc2c(c1)[n+]([O-])c(C(=O)/C=C/c1ccc([N+](=O)[O-])o1)c(C)[n+]2[O-] | 50 (≈ 17.8 µg/mL) | 29.7 | 38.1 | –
